This is a sample that favours compounds with a hit; in the whole collection about 4.1% have one here.
hERG protect – shields human hERG channel from block by proarrhythmic agents; activation (rescue from dofetilide block), less the hit threshold, % at 10 µM; AID 1511; CHO-hERG, FluxOR thallium flux, dofetilide IC70 present; 0.51% of 310,000 active;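 active = activation above the mean of controls blocked by dofetilide plus 5 SD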;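 also: thallium influx through hERG after potassium depolarization seen as dye fluorescence rise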
KCC2 mod – modulates chloride dependent transport by human KCC2. Q9H2X9. KCC2 cells, thallium flux FluoZin-2 fluorescence. B-score of Tl+ flux slope (higher = more flux/activation; lower = inhibition) at 10 µM. 2.2% of 190,000 active. AID 1456;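 active = thallium flux slope and its plate-corrected score both differing from the plate sample mean at a set confidence after two filtering rounds, in either direction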;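 also: slope of fluorescence scaled to starting intensity during 10 to 20 s after thallium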
KCNQ1 pot – potentiates or activates the human KCNQ1 potassium channel; P51787; CHO-K1 KCNQ1, thallium flux FluxOR fluorescence; stronger effect = higher value; B-score at 10 µM; 0.35% of 310,000 active; AID 2648;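 active = fluorescence ratio B-score, a plate-corrected score, at least three library SD, with initial intensity B-score within 5 SD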
Target sequence (P51787 whole entry, looked up): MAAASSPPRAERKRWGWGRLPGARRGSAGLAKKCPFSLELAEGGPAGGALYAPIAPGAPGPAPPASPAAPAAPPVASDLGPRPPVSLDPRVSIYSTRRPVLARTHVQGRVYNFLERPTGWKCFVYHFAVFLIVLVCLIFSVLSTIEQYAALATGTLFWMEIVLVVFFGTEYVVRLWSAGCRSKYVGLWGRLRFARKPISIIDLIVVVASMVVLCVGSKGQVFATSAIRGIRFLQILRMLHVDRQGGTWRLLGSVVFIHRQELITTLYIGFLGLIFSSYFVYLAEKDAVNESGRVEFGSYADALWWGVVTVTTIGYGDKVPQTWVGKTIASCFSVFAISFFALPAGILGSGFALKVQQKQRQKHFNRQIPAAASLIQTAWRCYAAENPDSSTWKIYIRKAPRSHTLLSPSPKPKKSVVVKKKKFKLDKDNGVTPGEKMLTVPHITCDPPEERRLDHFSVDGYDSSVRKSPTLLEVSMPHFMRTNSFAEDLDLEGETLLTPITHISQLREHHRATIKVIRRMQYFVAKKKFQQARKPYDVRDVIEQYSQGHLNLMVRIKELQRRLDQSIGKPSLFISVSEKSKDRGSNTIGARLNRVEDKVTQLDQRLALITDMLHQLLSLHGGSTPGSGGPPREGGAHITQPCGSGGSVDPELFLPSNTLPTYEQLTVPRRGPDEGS
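Test system: CHO-K1 cells stably expressing KCNQ1 / Medium: assay buffer / Also added: depolarizing K+/Tl+ stimulus, K2SO4 and Tl2SO4 each 12.5 mM in 5x stock / Incubation: 90 min dye loading and 20 min compound exposure, both at room temperature / Signal: thallium influx via FluxOR fluorescence, kinetic imaging / Evaluation: B score of baseline-normalized fluorescence ratio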
KCNQ1 block – blocks the human KCNQ1 potassium channel; P51787; CHO-K1 KCNQ1, FluxOR thallium flux fluorescence; stronger effect = higher value; B-score at 10 µM; 1.3% of 310,000 active;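 active = compounds whose thallium flux B-score, printed positive for inhibition, exceeds three library SD while starting fluorescence stays within three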;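 also: channel opened by potassium depolarization with thallium stimulus after 20 min compound exposure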
KCNK9 inh – blocks the human KCNK9 two-pore domain potassium channel; Q9NPC2; 1.2% of 310,000 active; AID 488922; B-score at 10 µM; HEK293 KCNK9, FluxOR thallium flux fluorescence; stronger effect = lower value;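 active = ratio B-score over 3 SD below the library mean, with starting fluorescence within 5 SD of its mean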;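 also: negative B-score means less thallium flux so channel inhibition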
KCNK3 inh – human KCNK3 channel inhibition, primary screen. O14649. AID 602410. CHO-KCNK3 thallium flux, FluxOR fluorescence; stronger effect = lower value. B-score at 10 µM. 0.84% of 340,000 active;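 active = B-score under library mean minus 4 SD, starting fluorescence ratio at most library mean plus 5 SD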;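 also: more negative B-score means stronger inhibition of thallium flux through KCNK3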
KCNQ1 inh valid – human KCNQ1 channel inhibition, validation assay. 93% of 1,600 active. shares compounds with KCNQ1 block. inhibition, % at 10 µM. KCNQ1 cell line, FluxOR thallium flux fluorescence;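 active = primary screen active, with duplicate mean exceeding buffer control mean plus 3 SD of buffer wells, cut at about 28% in these data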;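 also: 0% = buffer control ratio and 100% = XE991 inhibitor control ratio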
CHO KCNQ1 ctr – KCNQ1 inhibitor counter-screen hit in parental CHO cells. shares compounds with KCNQ1 block. parental CHO-K1, FluxOR thallium flux fluorescence ratio; stronger effect = lower value; zero means no signal rise above baseline. fluorescence ratio (Tl flux) at 10 µM. 21% of 1,600 active;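 active = mean of duplicate thallium-flux fluorescence ratios in parental host cells more than 5 SD below the buffer control mean, cut at about 0.38 in these data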;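 also: ratio is peak minus minimum fluorescence divided by baseline fluorescence; actives read low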
KCNQ1 ephys val – blocks human KCNQ1 current in automated patch clamp. shares compounds with KCNQ1 block. KCNQ1-CHO cells. calls only at 10 µM. 20% of 490 active;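 active = KCNQ1 current drop exceeding 3 SD of negative control wells, seen in both duplicate runs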;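 also: steady state current during a 2 s step from -80 to +40 mV; negative values mean current inhibition and positive values mean potentiation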
KCNQ2 inh – KCNQ1 inhibitor that also blocks rat KCNQ2 channel; AID 651746; 71% of 1,600 active; shares compounds with KCNQ1 block; inhibition, % at 10 µM; KCNQ2 cells, FluxOR thallium flux fluorescence;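 active = mean percent inhibition of the KCNQ2 thallium signal more than 5 SD above the buffer-only control wells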;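 also: KCNQ2 expressed in CHO cells; 0% = buffer control wells and 100% = XE-991 inhibitor control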
KCNQ1 KCNE1 spec – selectivity of KCNQ1 inhibitors: inhibition of human KCNQ1/KCNE1 channel | KCNQ1/KCNE1 cells, FluxOR thallium flux fluorescence | inhibition, % at 10 µM | 77% of 1,600 active | shares compounds with KCNQ1 block;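 active = mean percent inhibition of duplicate wells above the buffer-only control mean plus 3 SD of those controls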;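 also: 0% = buffer only wells and 100% = XE-991 inhibitor control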
Active calls of the source: *; i = inactive; · = no result given; + = active, no number.

SMILES | hERG protect | KCC2 mod | KCNQ1 pot | KCNQ1 block | KCNK9 inh | KCNK3 inh | KCNQ1 inh valid | CHO KCNQ1 ctr | KCNQ2 inh | KCNQ1 KCNE1 spec | others
COc1cc(NC(=O)c2ccc(S(=O)(=O)N(C)c3ccccc3OC)cc2)cc(OC)c1 | · | · | · | · | · | i | · | · | · | ·
O=C(N/N=C/c1cccs1)c1cc(-c2ccc3ccccc3c2)n[nH]1 | -9 | · | i | i | i | i | · | · | · | ·
CCSc1nnc(-c2sc3nnc(-c4ccccc4)c(-c4ccccc4)c3c2N)o1 | -27 | i | i | 14* | i | i | + | 0.14* | i | i
COC(=O)c1c(C)[nH]c(O)c1C=Nc1ccc(C#N)cc1 | -12 | 0.028 | i | i | i | i | · | · | · | ·
Cc1cccc(N(CC(=O)Nc2ccccc2-c2ccccc2)S(=O)(=O)c2ccccc2)c1C | -2 | 0.26 | i | i | i | i | · | · | · | ·
CC(C)(C)C(=O)COC(=O)c1cc(-c2ccncc2)nc2ccccc12 | -18 | -0.96 | i | 7* | i | i | 52* | 0.42 | 92%* | 48%*
Cc1cc(C)cc(NC(=O)CCCN2C(=O)C(c3ccccc3)Oc3cccnc32)c1 (stereo not drawn) | -8 | · | i | i | i | i | · | · | · | ·
Cc1ccc(SCCNC(=S)Nc2cc(C)cc(C)c2)cc1 | -20 | · | i | 9* | i | i | 69* | 0.5 | 71%* | 77%*
CCOC(=O)c1ccc(NC(=O)Cn2ccc([N+](=O)[O-])n2)cc1 | -10 | 0.77 | i | i | i | i | · | · | · | ·
O=c1[nH]cc(N=Cc2cc([N+](=O)[O-])ccc2O)c(=O)[nH]1 | -14 | · | i | i | i | · | · | · | · | ·
COc1ccc(-c2csc(NC(=O)C3CCN(c4ncnc5sc(C)c(C)c45)CC3)n2)cc1OC | -16 | · | i | 9* | i | i | 122* | 0.41 | 83%* | 103%* | KCNQ1 ephys val=i
CC(Sc1nc2ccccc2c(=O)n1C)C(=O)Nc1ccc2c(c1)OCCO2 (stereo not drawn) | · | · | · | · | · | i | · | · | · | ·
CC(=O)Nc1ccc(S(=O)(=O)NC(CC(=O)N(C)Cc2ccccc2)C(C)C)cc1 (stereo not drawn) | -11 | 0.19 | i | i | i | i | · | · | · | ·
CC(NC(=O)c1ccc(N2CCCC2)c([N+](=O)[O-])c1)c1ccc(S(N)(=O)=O)cc1 (stereo not drawn) | -7 | · | i | i | i | i | · | · | · | ·
N=c1c2ccccc2nnn1-c1ccccc1[N+](=O)[O-] | · | · | · | · | · | i | · | · | · | ·
CCCOc1ccc(Br)cc1CSC(=N)N | -16 | 0.0019 | i | 9* | i | i | 100* | 0.46 | 78%* | 46%* | KCNQ1 ephys val=+
COc1ccc(C)cc1NC(=O)CSc1nc2ccccc2nc1N1CC(C)OC(C)C1 (stereo not drawn) | -9 | · | i | 7* | i | i | 105* | 0.44 | 95%* | 121%* | KCNQ1 ephys val=i
Cc1cccc(NC(=O)CSc2nc3ccccc3nc2N2CCCCC2)c1 | -4 | · | i | 8* | i | i | 84* | 0.47 | 107%* | 122%*
Oc1ccc(-c2n[nH]c(C(F)(F)F)c2-c2ccccc2)c(O)c1 | -20 | -0.087 | i | 8* | i | i | 156* | 0.37* | i | 182%*
Cc1[nH][nH]c(=O)c1C=NCc1cccc(C(F)(F)F)c1 | -6 | -0.0074 | i | i | i | i | · | · | · | ·
C=CCn1cc(C(=O)NCCN(CC)CC)c(=O)c2cc(S(=O)(=O)N3CCCCCC3)ccc21 | -3 | · | i | i | i | i | · | · | · | ·
COC(=O)CN1C(c2ccccc2O)Nc2ccc(Br)cc2C1c1ccccc1 (stereo not drawn) | -10 | -1.1 | i | 8* | -6.6* | i | 98* | 0.36* | 86%* | 132%*
CCOC(=O)c1c(NC(=O)C2CCCO2)sc(C(N)=O)c1C (stereo not drawn) | -5 | 1.1 | i | i | i | i | · | · | · | ·
COC(=O)c1[nH]c2cc(C)ccc2c1NC(=O)CN1CCCc2ccccc21 | -12 | -0.13 | i | 8* | i | i | 72* | 0.44 | 93%* | 82%*
CCOc1ccc(NC(=S)Nc2ccc(OC(F)(F)F)cc2)cc1 | -3 | -0.43 | i | 7* | i | i | 0 | 0.55 | i | i
SMILES | hERG protect | KCC2 mod | KCNQ1 pot | KCNQ1 block | KCNK9 inh | KCNK3 inh | KCNQ1 inh valid | CHO KCNQ1 ctr | KCNQ2 inh | KCNQ1 KCNE1 spec | others
C=CCN(c1nc(C)c(Br)c(OC)n1)S(=O)(=O)c1ccc(C)cc1 | -10 | · | i | 7* | i | i | 113* | 0.44 | 118%* | 83%* | KCNQ1 ephys val=i
CCOc1ccc(-c2nnc(-c3cccs3)o2)cc1OCC | -14 | -0.89 | i | i | i | i | · | · | · | ·
O=C(Nc1cccc(F)c1)N1CC=C(c2ccc(Cl)cc2)CC1 | -11 | -0.57 | i | 13* | i | i | 132* | 0.44 | 103%* | 168%* | KCNQ1 ephys val=i
CC(C)CCN1C(=O)c2cccc3c(N)ccc(c23)C1=O | -42 | · | i | 24* | i | i | + | 0.0055* | i | i
Cc1nn(C)c(C)c1/C=N/NC(=O)C(C)(C)Oc1ccc(Cl)cc1 | -7 | 0.21 | i | i | i | i | · | · | · | ·
CN(Cc1ccc(F)cc1)C(=O)c1cc(COc2ccc(F)cc2F)on1 | 4 | · | i | i | i | i | · | · | · | ·
CC(Sc1nnc(C2CC2)n1N)C(=O)NC1CCCCC1C (stereo not drawn) | -10 | · | i | i | i | i | · | · | · | ·
CCN(CC)S(=O)(=O)c1cc(C)ccc1NC(=S)Nc1cccnc1 | -13 | 0.025 | i | 10* | i | i | 68* | 0.49 | 61%* | 48%*
CCOc1ccc(NS(=O)(=O)c2ccc3[nH]cc(C(=O)N(CC)CC)c(=O)c3c2)cc1 | · | -0.58 | · | · | · | i | · | · | · | ·
CCn1c(=O)c2c(nc(SCC(=O)N3CCCC(C)C3)n2C)n(C)c1=O (stereo not drawn) | -7 | · | i | i | i | i | · | · | · | ·
CC(=O)Oc1ccc(OC(C)=O)c(SCCCCCCl)c1 | -11 | -0.59 | i | i | i | i | · | · | · | ·
CC1CC(C)CN(CC(=O)N2CCCc3c2c(=O)oc2ccc(OCc4ccccc4)cc32)C1 (stereo not drawn) | -14 | · | i | 9* | i | i | 110* | 0.4 | 100%* | 151%*
c1ccc(CNc2c3ccccc3nc3ccccc23)cc1 | -24 | · | i | 8* | i | i | 39* | 0.41 | 66%* | 48%*
